High-throughput results as filed in PubChem BioAssay.
The list is not random: actives were taken first. Their share in the collection is about 0.99%.
LYPLA2 inh: counter-screen for PME1 inhibitors: inhibitors of human LYPLA2; O95372; recombinant LYPLA2, FP-Rh probe fluorescence polarization; inhibition, % at 5.9 µM; 0.38% of 320,000 active;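 active means inhibition above the screen-wide mean plus 3 SD, limit set per campaign, cut at about 26% in these data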;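 further: 0% = LYPLA2 with DMSO and 100% = wells lacking LYPLA2 enzyme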
Target sequence (O95372 whole entry, looked up): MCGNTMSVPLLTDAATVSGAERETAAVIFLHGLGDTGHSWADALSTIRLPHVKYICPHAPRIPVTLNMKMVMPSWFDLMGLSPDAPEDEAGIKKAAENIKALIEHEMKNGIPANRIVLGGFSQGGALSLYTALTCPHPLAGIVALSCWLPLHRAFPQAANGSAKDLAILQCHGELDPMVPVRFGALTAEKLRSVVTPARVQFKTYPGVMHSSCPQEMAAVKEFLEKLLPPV
LYPLA1 inh: counter-screen for PME1 inhibitors: inhibitors of human LYPLA1 | O75608 | recombinant LYPLA1, FP-Rh probe fluorescence polarization | inhibition, % at 5.9 µM | 0.16% of 320,000 active | AID 2174;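 active means inhibition above the mean of all tested compounds plus 3 SD, set per campaign, cut at about 14% in these data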;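 further: inhibitors block serine hydrolase probe labeling of LYPLA1 so polarization falls; 0% = enzyme with DMSO and 100% = wells lacking LYPLA1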
PME-1 inh: PME-1 (human) inhibition; recombinant PME-1, FP-Rh probe fluorescence polarization; inhibition, % at 5.9 µM; AID 2130; 0.53% of 320,000 active; Q9Y570;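 active means inhibition above the campaign mean of all compounds plus 3 SD, cut at about 26% in these data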;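 further: competitive labeling of PME-1 active site by serine hydrolase directed probe; 0% = PME-1 with DMSO and 100% = wells lacking PME-1 enzyme; inhibitors block probe labeling so polarization falls and inhibition rises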
Fam108B inh: Fam108B inhibition, counter-screen for RBBP9 inhibitors; 0.33% of 300,000 active; inhibition, % at 9.51 µM; AID 1947; recombinant Fam108B, FP-Rh probe fluorescence polarization;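 active means inhibition above the screen mean inhibition plus 3 SD, computed separately per campaign, cut at about 18% in these data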;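 further: inhibitors lower polarization as less probe binds the enzyme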
RBBP9 inh: human RBBP9 hydrolase inhibition | recombinant RBBP9, FP-Rh probe fluorescence polarization | inhibition, % at 7.94 µM | 0.2% of 220,000 active;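 active means inhibition above the campaign mean of all tested compounds plus 3 SD, cut at about 14% in these data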;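 further: plate controls were DMSO wells with RBBP9 for no effect and wells lacking RBBP9 protein for full effect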
Target sequence (O75884 whole entry, looked up): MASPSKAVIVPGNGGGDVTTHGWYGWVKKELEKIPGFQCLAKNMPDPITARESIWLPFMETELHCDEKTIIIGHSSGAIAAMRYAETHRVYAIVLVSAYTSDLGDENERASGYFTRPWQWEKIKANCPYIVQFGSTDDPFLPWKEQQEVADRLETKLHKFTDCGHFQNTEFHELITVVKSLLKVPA
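System: RBBP9 protein / Quantity: 2.5 µM RBBP9 dispensing solution, before mixing / Also added: Serine-hydrolase probe FP-Rh, 375 nM pre-mixing / Dosing: 7.94 µM single dose, 0.794% DMSO / Timing: enzyme-compound preincubation 30 min, then probe labeling 45 min, 25 °C / Signal: FP readout at 525/598 nm / Controls: DMSO-treated enzyme wells and wells lacking RBBP9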
RBBP9 inh conf: human RBBP9 inhibition, confirmation; 36% of 410 active; recombinant RBBP9, FP-Rh probe fluorescence polarization; AID 1537; inhibition, % at 7.94 µM; shares compounds with RBBP9 inh;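 active means inhibition above the hit cutoff derived for the primary screen, cut at about 15% in these data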;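 further: 0% = RBBP9 with DMSO and 100% = wells lacking RBBP9 protein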
Active calls of the source: *; x = no result given.

SMILES	LYPLA2 inh	LYPLA1 inh	PME-1 inh	Fam108B inh	RBBP9 inh	RBBP9 inh conf
CCN(CC)S(=O)(=O)c1ccc(N2CCOCC2)c(NC(=O)COc2ccc(OC)cc2)c1	25.3	-1.5	8.4	x	x	x
CCC(C)(C)NC(=O)/C=C/c1cccs1	-4.2	4.1	1.6	-0.3	17.8*	5.6
CCOC(=O)N1CCN(c2ncnc3c2[nH]c2ccc(OC)cc23)CC1	1.2	5.2	11.7	1.3	-2.2	x
Cc1ccc(F)c(Cn2cnc3c(cnn3C(C)(C)C)c2=O)c1Cl	1.0	2.3	1.5	x	x	x
Cc1ccc(S(=O)(=O)Nc2ccc3oc(=O)sc3c2)c(C)c1	0.8	-0.8	-0.7	8.6	19.7*	15.6*
CCOC(=O)c1cc(-c2ccc(C)cc2)n(CCC(=O)NCCCOC)c1C	-3.9	-2.1	0.0	1.2	15.2*	1.9
CCc1cc(/C(Cc2csc(C)n2)=N/O)c(O)cc1O	0.2	4.9	16.2	11.4	30.8*	22.4*
O=C(O)c1ccc(N/N=C/c2cn(Cc3ccccc3F)c3ccccc23)cc1	3.2	-1.2	28.9*	17.0	17.0*	10.6
O=C(CN1CCN(c2ccc(Cl)cc2[N+](=O)[O-])CC1)N1CCOCC1	7.7	2.1	0.9	-1.2	-7.2	x
O=C(N/N=C/c1ccc(O)c(O)c1O)/C(=C/c1ccc([N+](=O)[O-])cc1)NC(=O)c1ccccc1	-6.9	-16.3	9.0	8.2	17.9*	38.4*
Cc1cc(C2=NNC(=NC3CC3)SC2)c(C)n1-c1ccccc1	x	x	x	x	58.1*	21.6*
Cc1nn(C(C)C(=O)O)c(=O)c2ccccc12 (stereo not drawn)	-6.2	1.0	-3.4	-2.2	17.9*	5.1
O=C(c1ccc(S(=O)(=O)Cc2ccccc2F)c([N+](=O)[O-])c1)N1CCCCCC1	-1.7	-3.6	5.9	2.5	-5.9	x
C=CCN(CC=C)Cc1c(O)ccc2c1oc(=O)c1ccccc12	2.4	3.4	4.7	-2.5	24.8*	4.7
O=C(NNC(=O)c1cc(O)c(O)c(O)c1)NC1CCCCC1	4.3	0.6	5.4	3.8	14.4*	22.9*
COc1ccc(-n2c(C)cc(C3=NNC(=NC4CC4)SC3)c2C)cc1	x	x	x	x	-0.5	x
Cc1cccc(/C=N/NC(=O)C2CCCNC2=O)c1 (stereo not drawn)	2.9	0.6	3.5	2.7	4.2	x
CC(C)C1/C(=N/O)CC(c2ccccc2)NC1c1ccccc1 (stereo not drawn)	-1.6	-3.4	1.5	-0.8	14.8*	6.3
CCCC1(C)NC(=O)c2ccccc2O1 (stereo not drawn)	-1.8	2.6	1.2	2.7	5.0	x
Cc1cc(C(=O)NC(C)c2ccncc2)cs1 (stereo not drawn)	4.4	3.4	2.2	1.1	-7.2	x
COc1ccc2oc(-c3ccc(NC(=O)c4ccc(N5CCOCC5)c([N+](=O)[O-])c4)cc3)nc2c1	-15.2	-10.6	1.3	-0.4	-4.0	x
CC1=NN(c2ccccc2)C(=O)C1C=Nc1ccc(N(C)C)cc1 (stereo not drawn)	0.5	2.4	9.9	0.9	19.0*	15.0*
COc1cc(/C=C(\NC(C)=O)C(=O)Nc2cccc(O)c2)ccc1OC(C)=O	-4.9	-1.1	-6.7	0.1	-7.8	x
O=C(Oc1ccc(C(=S)N2CCC(O)CC2)cc1)c1ccc(Cl)cc1	6.6	-2.1	-0.5	1.2	19.7*	29.0*
CC1(C)NC(=O)N(CC(O)CN(c2cccc([N+](=O)[O-])c2)S(=O)(=O)c2ccccc2)C1=O (stereo not drawn)	3.0	1.2	0.8	2.1	x	x
SMILES	LYPLA2 inh	LYPLA1 inh	PME-1 inh	Fam108B inh	RBBP9 inh	RBBP9 inh conf
CCN(C(=O)COc1cc(OC)ccc1C(C)=O)C1CCS(=O)(=O)C1 (stereo not drawn)	-0.6	2.0	4.9	x	x	x
O=[N+]([O-])c1ccccc1C1Nc2cccc3cccc(c23)N1	-1.2	-0.1	6.5	8.1	32.1*	27.1*
CC(C)(C)C(=O)Nc1ccc(N2CCN(c3ccc(C(F)(F)F)cn3)CC2)nc1	-1.3	0.2	-6.8	1.6	4.1	x
O=[N+]([O-])c1ccc(Cl)c(C2Nc3cccc4cccc(c34)N2)c1	3.9	-3.8	15.5	6.3	35.3*	36.6*
COc1cc(/C=C/c2ccc3c(Br)cc(Br)c(O)c3n2)ccc1O	-6.1	-7.4	22.9	4.4	16.9*	47.3*
COc1cccc(Nc2ccccc2C(=O)O)c1	-4.4	0.3	-1.0	4.0	-5.8	x
Oc1cc(-n2cccn2)c(O)cc1-n1cccn1	-2.6	-1.0	-10.4	-3.3	63.0*	75.6*
COc1cc(-c2ccc(Nc3ccccc3C(=O)O)c(OC)c2)ccc1Nc1ccccc1C(=O)O	x	x	x	x	24.3*	45.6*
